A short description of assay [1]: Inhibition of the positive chronotropic response (H2-antagonism) of guinea pig right atrium relative to cimetidine. Format: functional, Cavia porcellus, Cardiac atrium.
The target in assay [2] is Histamine H2 receptor (Cavia porcellus) (UniProt P47747). Description: Histamine H2 receptor antagonistic activity at a concentration of 0.3 and 1 uM on the isolated guinea pig right atrium. It is filed as functional, tissue-based. Particulars: Cardiac atrium.
The target is the same in assay [3]. Description: Histamine H2 receptor antagonistic activity at a concentration of 0.3 uM on the isolated guinea pig right atrium. It is filed as functional, tissue-based. Particulars: Cardiac atrium.
Assay [4] shares this target. Description: Inhibition of the positive chronotropic response (histamine H2 receptor antagonism) of guinea pig right atrium relative to cimetidine. Format: functional, tissue-based. Particulars: Cardiac atrium.
Assay [5] has the same target. Description: Histamine H2 receptor antagonistic activity at a concentration of 0.3 and 0.1 uM on the isolated guinea pig right atrium. Format: functional, tissue-based. Particulars: Cardiac atrium.
The target is the same in assay [6]. As to the kind of experiment: Histamine H2 receptor antagonism at a concentration of 1 umolar on the isolated guinea pig right atrium. Format: functional, tissue-based. Particulars: Cardiac atrium.
For assay [7], the target named is T1, Histamine H2 receptor (Cavia porcellus, UniProt P47747). Description: Histamine H2 receptor antagonistic activity on the isolated guinea pig right atrium. Particulars: read-out: pA2 (converted).
T1 sequence (P47747 whole entry): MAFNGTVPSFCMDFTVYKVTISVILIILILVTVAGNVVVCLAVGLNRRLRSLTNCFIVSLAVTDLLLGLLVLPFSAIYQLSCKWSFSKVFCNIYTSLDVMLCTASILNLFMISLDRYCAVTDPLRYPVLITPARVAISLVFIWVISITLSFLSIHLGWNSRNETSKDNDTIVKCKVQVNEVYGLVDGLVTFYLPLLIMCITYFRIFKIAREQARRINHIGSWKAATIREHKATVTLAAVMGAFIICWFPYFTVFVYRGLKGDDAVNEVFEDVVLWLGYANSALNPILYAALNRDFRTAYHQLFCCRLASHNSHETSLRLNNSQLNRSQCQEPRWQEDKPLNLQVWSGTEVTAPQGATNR
Assay [8] has as its target T1, Histamine H2 receptor. As to the kind of experiment: Inhibition of [125I]APT binding to histamine H2 receptor in guinea pig cerebral membranes. It is filed as cell membranes. In short, it runs like this:
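Striatal membranes from male Hartley guinea pigs (200-300 g) in 50 mM sodium/potassium phosphate, pH 7.5, with 0.1% gelatin. Membranes incubated with 125I-APT 120 min at 25 °C, in triplicate. Stopped with cold buffer containing 0.1% BSA, then filtered on polyethylenimine-treated glass-fiber filters and γ-counted. […] Azido compounds handled under dim light.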

Another assay deals with Histamine H1 receptor (Cavia porcellus, UniProt P31389). Description: Histamine H1 receptor antagonistic activity on the isolated guinea pig ileum determined by Schild plot. Format: functional, tissue-based. Particulars: read-out: pA2 (converted). In short, it runs like this: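 Whole proximal guinea pig ileum segments in Tyrode's solution gassed with 95% O2/5% CO2, isotonic recording at 10 mN load. Cumulative histamine (0.01-3 μM) curves. Antagonist applied 10 min before the curve. pK_B from concentration ratio, or pA2 by Schild plot.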
Sequence of Histamine H1 receptor (P31389 whole entry): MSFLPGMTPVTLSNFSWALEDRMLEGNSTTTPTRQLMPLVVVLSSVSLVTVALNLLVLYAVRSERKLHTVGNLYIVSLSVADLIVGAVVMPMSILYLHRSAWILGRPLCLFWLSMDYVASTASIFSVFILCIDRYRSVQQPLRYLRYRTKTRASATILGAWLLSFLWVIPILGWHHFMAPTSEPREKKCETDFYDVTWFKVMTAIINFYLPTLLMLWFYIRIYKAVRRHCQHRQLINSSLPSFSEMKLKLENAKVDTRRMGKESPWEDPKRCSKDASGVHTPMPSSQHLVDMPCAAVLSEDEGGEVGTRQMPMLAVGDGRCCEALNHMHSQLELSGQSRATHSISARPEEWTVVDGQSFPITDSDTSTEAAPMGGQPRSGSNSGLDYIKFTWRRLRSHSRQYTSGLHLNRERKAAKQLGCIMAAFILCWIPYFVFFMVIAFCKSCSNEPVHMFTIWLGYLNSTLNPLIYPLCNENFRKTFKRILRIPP

The target in assay [9] is T1, Histamine H2 receptor. Description: Inhibition of [125I]APT binding to H2 receptors in guinea pig cerebral membranes. Format: cell membranes. In short, it runs like this: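 Striatal membranes from male Hartley guinea pigs (200-300 g) in 50 mM sodium/potassium phosphate, pH 7.5, with 0.1% gelatin. Stopped with cold buffer containing 0.1% BSA, then filtered on polyethylenimine-treated glass-fiber filters and γ-counted. Azido compounds handled under dim light.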

The target of assay [10] is Histamine H2 receptor (Cavia porcellus) (UniProt P47747). Description: Potency to inhibit the positive chronotropic response (H2-antagonism) of guinea pig right atrium relative to cimetidine. Format: functional, tissue-based. Particulars: Cardiac atrium.
The target of assay [11] is Muscarinic acetylcholine receptor M3 (Cavia porcellus) (UniProt Q8VH26).
Sequence of Muscarinic acetylcholine receptor M3 (Cavia porcellus) (Q8VH26 1-587): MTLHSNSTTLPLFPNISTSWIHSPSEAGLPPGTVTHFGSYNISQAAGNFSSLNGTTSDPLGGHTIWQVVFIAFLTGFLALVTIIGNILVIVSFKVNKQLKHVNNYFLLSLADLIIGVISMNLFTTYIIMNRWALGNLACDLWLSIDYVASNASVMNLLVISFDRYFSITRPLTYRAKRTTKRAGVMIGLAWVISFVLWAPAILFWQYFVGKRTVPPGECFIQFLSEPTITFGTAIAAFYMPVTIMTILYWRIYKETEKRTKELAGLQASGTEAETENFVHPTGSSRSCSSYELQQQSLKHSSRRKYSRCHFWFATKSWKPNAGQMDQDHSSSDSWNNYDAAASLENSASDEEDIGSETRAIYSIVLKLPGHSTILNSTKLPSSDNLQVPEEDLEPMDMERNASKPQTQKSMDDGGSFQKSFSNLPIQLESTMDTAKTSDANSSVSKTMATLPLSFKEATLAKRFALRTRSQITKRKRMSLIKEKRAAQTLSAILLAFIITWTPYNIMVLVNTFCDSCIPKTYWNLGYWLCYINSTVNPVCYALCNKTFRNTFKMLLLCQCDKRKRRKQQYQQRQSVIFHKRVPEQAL
In assay [12] the target is Histamine H1 receptor (Cavia porcellus) (UniProt P31389).
Sequence of Histamine H1 receptor (Cavia porcellus) (P31389 whole entry): as the sequence (P31389 whole entry) above

Sequence of Histamine H2 receptor (Cavia porcellus) (P47747 whole entry): as the sequence (P47747 whole entry) above

Take `N#CN/C(=N\CCNC(=O)c1cccc(N)c1)NCCCOc1cccc(CN2CCCCC2)c1`: the Relative potency in [1] came out at 776%. Also, the pKB in [2] came to 7.29.

In assay [1], `N#CN/C(=N\CCCNC(=O)c1ccccc1)NCCCOc1cccc(CN2CCCCC2)c1` returned a Relative potency of 550%. In assay [3], this molecule displayed a pKB of 7.14.

`N#CN/C(=N\CCNC(=O)c1ccc(N=[N+]=[N-])cc1)NCCCCOc1cccc(CN2CCCCC2)c1`: the pKB in assay [3] was 7.54. The Relative potency in assay [4] was 1380%.

As for `N#CN/C(=N\CCCNc1ccccc1[N+](=O)[O-])NCCCOc1cccc(CN2CCCCC2)c1`, in [5], the pKB was 7.52. For the same molecule, in assay [4], the Relative potency was found to be 1320%.

In turn, `N#CN/C(=N\CCNC(=O)Cc1ccccc1)NCCCOc1cccc(CN2CCCCC2)c1` returned a Relative potency in assay [1] of 339%. In assay [6], this molecule returned a negative-log KB (pKB) of 6.93.

On to `N#CN/C(=N\CCNC(=O)c1cc(I)c(N)c(I)c1)NCCCCOc1cccc(CN2CCCCC2)c1`, for which the pKB in [2] amounted to 7.86. This molecule also displayed a Relative potency in assay [4] of 2880%.

For the molecule `N#CN=C(NCCCOc1cccc(CN2CCCCC2)c1)NCCNC(=O)c1ccc(N=[N+]=[N-])c(I)c1`, the Kb on Histamine H2 receptor [7] was 155 nM.

Take `N#CN/C(=N\CCNc1ccc(N=[N+]=[N-])cc1[N+](=O)[O-])NCCCOc1cccc(CN2CCCCC2)c1`: the pKB in assay [6] worked out at 7.39. The molecule also yielded a Relative potency in assay [4] of 977%.

For the molecule `N#CN=C(NCCCOc1cccc(CN2CCCCC2)c1)NCCNC(=O)c1ccc(N)c(I)c1`, at Histamine H2 receptor [8], affinity was put at a Ki of 0.708 nM. For the same molecule, at Histamine H2 receptor [7], the Kb is 27.5 nM.

`N#CN=C(NCCCOc1cccc(CN2CCCCC2)c1)NCCNC(=O)c1cccc(I)c1`: at Histamine H1 receptor, the Kb is 2240 nM. The affinity on Histamine H2 receptor [9], expressed as Ki, was 2.63 nM.

`N#CN/C(=N\CCCNc1ccc(N=[N+]=[N-])cc1[N+](=O)[O-])NCCCCOc1cccc(CN2CCCCC2)c1` gave a negative logarithm of the KB (pKB) in assay [6] of 6.56. The Relative potency in assay [4] was 145%.

The molecule `N#CN/C(=N\CCNC(=O)CCCc1ccccc1)NCCCOc1cccc(CN2CCCCC2)c1` displayed a Relative potency in [1] of 112%. This molecule also came in with a negative logarithm of the KB (pKB) in [6] of 6.45.

For the molecule `N#CN/C(=N\CCCCCNC(=O)c1ccccc1)NCCCOc1cccc(CN2CCCCC2)c1`, the Relative potency in assay [1] is 151%. Besides, the pKB in assay [6] was 6.58.

For the molecule `N#CN/C(=N\CCCNC(=O)c1ccccc1)NCCCCOc1cccc(CN2CCCCC2)c1`, the Relative potency in assay [1] is reported as 158%. For the same molecule, the pKB in assay [6] amounted to 6.6.

`N#CN/C(=N\CCCCNC(=O)c1ccc(N)cc1)NCCCOc1cccc(CN2CCCCC2)c1`: the Relative potency in [1] is 81%. In assay [6], this molecule registered a pKB of 6.31.

Turning to `N#CN/C(=N\CCNC(=O)c1cccc(I)c1)NCCCCOc1cccc(CN2CCCCC2)c1`, the inhibition constant (Ki) on Histamine H2 receptor [9] was 5.25 nM. For the same molecule, the negative logarithm of the KB (pKB) in [6] worked out at 6.56; in [11], 5.59; in [12] it was 6.15. Also, in [10], the Relative potency was 145%.

`Cc1ccc(S(=O)(=O)NCC/N=C(\NC#N)NCCCCOc2cccc(CN3CCCCC3)c2)cc1` showed a Relative potency in assay [1] of 776%. The pKB in assay [6] came to 7.29.

Turning to `Nc1ccc(C(=O)NCCNC(=O)NCCCOc2cccc(CN3CCCCC3)c2)cc1`, in [1], the Relative potency is reported as 676%. Moreover, the pKB in assay [6] was 7.23.

`C/N=C(/NC#N)NCCSCc1csc(NC(=N)N)n1` returned a negative-log KB (pKB) in [6] of 7.8.

In assay [1], `N#CN/C(=N\CCNS(=O)(=O)c1ccccc1)NCCCCOc1cccc(CN2CCCCC2)c1` showed a Relative potency of 759%. For the same molecule, in [6], the pKB was determined as 7.28.

The molecule `N#CN/C(=N\CCCOc1cccc(CN2CCCCC2)c1)NCC(O)CNc1ccccc1[N+](=O)[O-]` (stereo not given) returned a pKB in assay [5] of 7.34. In assay [4], this molecule showed a Relative potency of 871%.

Molecule `N#CN/C(=N\CCNC(=O)c1ccc(N=[N+]=[N-])cc1)NCCCOc1cccc(CN2CCCCC2)c1` returned a pKB in [6] of 7.9. Moreover, in assay [4], the Relative potency is 3160%.

Regarding `N#CN/C(=N\CCNC(=O)c1ccc(N)cc1)NCCCCOc1cccc(CN2CCCCC2)c1`, the Relative potency in [1] worked out at 589%. Moreover, in assay [3], the negative-log KB (pKB) came out at 7.17.

Take `N#CN/C(=N\CCNC(=O)c1ccccc1[N+](=O)[O-])NCCCCOc1cccc(CN2CCCCC2)c1`: in assay [1], the Relative potency turned out to be 1318%. Moreover, the pKB in assay [6] amounted to 7.52.

The molecule `N#CN/C(=N\CCNC(=O)c1ccccc1)NCCCOc1cccc(CN2CCCCC2)c1` registered a Relative potency in assay [1] of 2630%. The pKB in assay [3] came out at 7.82.

For the molecule `N#CN/C(=N\CCNC(=O)c1ccncc1)NCCCOc1cccc(CN2CCCCC2)c1`, the Relative potency in [1] came out at 309%. The same molecule displayed a pKB in [6] of 6.89.

For `N#CN/C(=N\CCNS(=O)(=O)c1ccccc1)NCCCOc1cccc(CN2CCCCC2)c1`, the Relative potency in assay [1] is 186%. The molecule further displayed a pKB in assay [2] of 6.67.

On to `N#CN/C(=N\CCNc1ccc(N=[N+]=[N-])cc1[N+](=O)[O-])NCCCCOc1cccc(CN2CCCCC2)c1`, for which the pKB in assay [3] amounted to 7.47. The Relative potency in assay [4] was 1180%.

`N#CN/C(=N\CCCNC(=O)c1ccc(N=[N+]=[N-])cc1)NCCCCOc1cccc(CN2CCCCC2)c1`: in assay [3], the negative-log KB (pKB) came to 6.63. In assay [4], the Relative potency was 170%.

Consider `N#CN/C(=N\CCNC(=O)c1ccc(N)c(I)c1)NCCCCOc1cccc(CN2CCCCC2)c1`, for which the negative logarithm of the KB (pKB) in [3] came out at 7.35. This molecule had a Relative potency in assay [4] of 891%.

In [1], `CC(C)(C)OC(=O)Nc1ccc(CC(=O)NCC/N=C(\NC#N)NCCCCOc2cccc(CN3CCCCC3)c2)cc1` displayed a Relative potency of 44%. The molecule also showed a negative logarithm of the KB (pKB) in assay [6] of 6.04.

As to `N#CN/C(=N\CCNC(=O)CCc1ccccc1)NCCCOc1cccc(CN2CCCCC2)c1`, the Relative potency in assay [1] worked out at 74%. In assay [6], this molecule displayed a negative logarithm of the KB (pKB) of 6.27.

In turn, `CC(C)(C)OC(=O)Nc1ccc(C(=O)NCC/N=C(\NC#N)NCCCOc2cccc(CN3CCCCC3)c2)cc1` yielded a Relative potency in assay [1] of 295%. Further, in assay [2], the negative-log KB (pKB) turned out to be 6.87.

`CNC(=C[N+](=O)[O-])NCCSCc1ccc(CN(C)C)o1` [RANITIDINE] had a Ki on Histamine H2 receptor [8] of 53.7 nM. For the same molecule, the pKB in assay [6] stood at 7.2. In addition, the Relative potency in assay [4] is 631%.

The molecule `N#CN/C(=N\CCNC(=O)c1ccccc1)NCCCCOc1cccc(CN2CCCCC2)c1` registered a Relative potency in assay [1] of 1862%. In addition, the pKB in [6] was found to be 7.67.

With `N#CN/C(=N\CCCNC(=O)CCc1ccccc1)NCCCOc1cccc(CN2CCCCC2)c1`, the Relative potency in assay [1] turned out to be 47%. For the same molecule, the pKB in [6] was 6.07.

`N#CN/C(=N\CCCNc1ccccc1[N+](=O)[O-])NCCCCOc1cccc(CN2CCCCC2)c1` showed a pKB in assay [6] of 7.85. Also, the Relative potency in [4] was 2820%.

`N#CN/C(=N\CCOC(=O)c1ccccc1)NCCCOc1cccc(CN2CCCCC2)c1`: the Relative potency in [1] is recorded as 1738%. Moreover, the negative-log KB (pKB) in assay [6] was found to be 7.64.

In the case of `Nc1ccc(C(=O)NCCCOc2cccc(CN3CCCCC3)c2)cc1`, the Relative potency in assay [1] is reported as 263%. Moreover, in [6], the pKB turned out to be 6.82.

For `N#CN/C(=N\CCCCCCNC(=O)c1ccccc1)NCCCOc1cccc(CN2CCCCC2)c1`, the Relative potency in [1] was 158%. In assay [6], this molecule came in with a pKB of 6.6.

Turning to `N#CN/C(=N\CCCCNC(=O)c1ccccc1)NCCCOc1cccc(CN2CCCCC2)c1`, in assay [1], the Relative potency is recorded as 257%. The pKB in assay [6] was determined as 6.81.

As to `N#CN/C(=N\CCCNc1ccc(N=[N+]=[N-])cc1[N+](=O)[O-])NCCCOc1cccc(CN2CCCCC2)c1`, the pKB in assay [3] came out at 6.79. The molecule further gave a Relative potency in assay [4] of 245%.

Take `N#CN/C(=N\CCCOc1cccc(CN2CCCCC2)c1)NCC(O)CNC(=O)c1ccccc1` (stereo not given): the Relative potency in [1] worked out at 813%. Moreover, the negative-log KB (pKB) in [2] was 7.31.

`Cc1ccc(S(=O)(=O)NCC/N=C(\NC#N)NCCCOc2cccc(CN3CCCCC3)c2)cc1` came in with a Relative potency in assay [1] of 54%. For the same molecule, in assay [6], the pKB worked out at 6.13.

`CN/C(=N\CCSCc1nc[nH]c1C)NC#N` returned a pKB in assay [6] of 6.4.

In assay [6], `N#CN/C(=N\CCCNC(=O)c1ccc(N=[N+]=[N-])cc1)NCCCOc1cccc(CN2CCCCC2)c1` had a pKB of 6.36. The same molecule gave a Relative potency in [4] of 91%.

In [1], `O=C(NCCCOc1cccc(CN2CCCCC2)c1)NCCNC(=O)c1ccccc1` had a Relative potency of 50%. Besides, in assay [6], the pKB stood at 6.1.
